# aDG glyco act: increases alpha dystroglycan glycosylation; Pro5-aDG cells, alpha-DG glycosylation AlphaScreen (IIH6); 0% Pro5, 100% B10-LARGE cell signal; activation, % at 10 µM; actives 0.22% (n = 360,000); AID 624168;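 active means activation of at least 8% versus controls, or a plate z-score of at least 8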;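 further: Pro5 are CHO cells carrying HIG-tagged alpha-DG that lacks glycosylation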
# Beta2AR agonist: agonists of human beta-2 adrenergic receptor inducing internalization; response, % (no concentration beside the values); actives 0.43% (n = 340,000); AID 504454; Am2.2-beta2AR cells, FAP receptor internalization, flow cytometry; P07550;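 active means response above a set limit, near 3 SD of response in nonfluorescent compounds, cut at about 42% in these data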
# UCH37 inh: human UCH37 deubiquitinating enzyme inhibition; Q9Y5K5; actives 0.33% (n = 330,000); inhibition, % (no concentration beside the values); AID 588478; purified proteasome/UCH37, Ub-AMC cleavage fluorescence;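 active means mean inhibition over replicate wells above about 20%, limit read from the data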;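 further: 0% = compound-free wells with enzyme and 100% = wells lacking proteasome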
# Target sequence (Q9Y5K5 whole entry, looked up): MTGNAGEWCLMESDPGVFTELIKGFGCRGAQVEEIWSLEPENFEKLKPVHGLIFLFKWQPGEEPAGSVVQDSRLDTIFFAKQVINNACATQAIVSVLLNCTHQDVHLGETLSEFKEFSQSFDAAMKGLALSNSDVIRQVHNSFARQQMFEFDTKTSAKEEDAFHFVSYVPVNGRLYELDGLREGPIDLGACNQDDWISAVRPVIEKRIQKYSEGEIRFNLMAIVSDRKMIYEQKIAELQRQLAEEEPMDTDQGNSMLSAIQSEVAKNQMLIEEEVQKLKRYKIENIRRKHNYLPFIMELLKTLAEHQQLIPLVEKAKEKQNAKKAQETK
#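 system = Proteasome-associated human UCH37 deubiquitinase | amount = 0.15 nM proteasome as dispensed | medium = pH 7.4 Tris-HCl (50 mM) with ovalbumin, ATP-MgCl2, DTT | incubation = 30 min preincubation with enzyme, 25 min cleavage at room temperature | detection = AMC fluorescence 355/460 nm | read-out basis = percent inhibition | controls = no-proteasome and no-compound wells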
# HKDC1 inh: blocks human hexokinase HKDC1 activity; AID 493160; recombinant HKDC1, G6PDH/diaphorase resazurin coupled fluorescence; inhibition, % at 20 µM; Q2TB90; actives 0.16% (n = 340,000);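 active means inhibition above about 35% when tested at 20 µM, limit read from the data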;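 further: plate controls were DMSO wells with enzyme for no effect and DMSO wells lacking enzyme for full effect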
#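 Incubation: 90 min at room temperature in dark / Material: recombinant HKDC1 (HK5) hexokinase enzyme, produced in-house / Quantity: enzyme 5 µg/mL final / Compound: one dose of 20 µM, 1% DMSO / Reagent: glucose and ATP substrates / Buffer or medium: Tris pH 8.0 buffer with MgCl2, Tween-20, BSA, BME / Technique: resorufin fluorescence at 613 nm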
# PfG6PD inh: PfG6PD (Plasmodium falciparum) enzyme inhibition; actives 0.78% (n = 350,000); inhibition, % at 20 µM; PfGluPho enzyme, NADPH resazurin-diaphorase fluorescence;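 active means inhibition reaching at least a set limit at 20 µM in the primary screen, cut at about 59% in these data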;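 further: 0% = DMSO wells with substrate and 100% = DMSO wells lacking glucose-6-phosphate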
# H9c2 protect: myocardial damage modulation in H9c2 cells; H9c2 cardiomyocytes, H2O2 injury protection, ATPLite, 2 h; protection from H2O2 cell death, % at 20 µM; actives 0.63% (n = 360,000);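 active means compounds giving at least 50% protection of heart cells from peroxide-induced death in the single-dose screen, raw or plate-pattern-corrected value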;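 further: 0% = DMSO wells with peroxide and 100% = DMSO wells without peroxide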
# aDG glyco conf: alpha-DG glycosylation activation, confirmation. shares compounds with aDG glyco act. Pro5-aDG cells, IIH6 AlphaLISA; scaled to LARGE-overexpressing B10 cells as 100%. activation, % at 10 µM (by protocol). actives 17% (n = 600). AID 651671;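 active means activation of at least 7% in one or more replicates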;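 further: cells exposed to compound for two days before detection; 0% = DMSO-treated Pro5 cells and 100% = DMSO-treated B10-LARGE cells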
# Numbers without * were called inactive; / = not tested or not shown. Rows were chosen to be rich in hits. Some 2.1% of all compounds tested hit in one or more screens of this group.
SMILES,aDG glyco act,Beta2AR agonist,UCH37 inh,HKDC1 inh,PfG6PD inh,H9c2 protect,aDG glyco conf
O=C(NCCCN1CCOCC1)C(=O)NN=Cc1c2ccccc2cc2ccccc12,/,/,2,/,/,/,/
O=C(Nc1ccccc1C(=O)NN=Cc1ccco1)c1ccc(Cl)cc1,/,/,-3,/,/,/,/
O=C(c1cc(COc2ccc3ncccc3c2)on1)N1CCCC1,1,0,0,-3,-12,-13,/
CCOc1cccc(C=NNC(=O)C2CCCC2)c1O,/,/,-2,/,/,/,/
CCC(=NNC(=O)Nc1ccccc1)c1ccccc1,/,/,1,/,/,/,/
O=C(CN1CCN(S(=O)(=O)c2ccc(F)cc2)CC1)Nc1ccc(Cl)c(C(F)(F)F)c1,5.4*,-1,4,3,27,-23,1
CC(C)C[C@H](NC(=O)c1[nH]cnc1C(=O)Nc1ccc(CNC(=O)OC(C)(C)C)cc1)C(=O)OCc1ccccc1,0,10,1,1,24,-6,/
COc1ccc(S(=O)(=O)N(C(C)=O)c2ccc(OC(C)=O)c3ccccc23)cc1[N+](=O)[O-],11*,11,7,21,17,-24,2
C=CCOc1ccc(C=NNC(=O)C(C)Sc2ccccn2)cc1OC (stereo not drawn),/,/,7,/,/,/,/
CCOc1ccc(N=Cc2ccc([N+](=O)[O-])cc2)c(O)c1,5.9*,/,/,/,18,-20,2
N#Cc1ccsc1NC(=O)c1ccc2ncsc2c1,15*,/,/,/,6,2,5.5*
CC(C)N1CCc2c(sc(NC(=O)C3CCCCC3)c2C(N)=O)C1,8.2*,-1,2,-2,8,9,-1
COCCNC(=S)N/N=C(\C)c1ccc(O)cc1,7.4*,7,/,-5,-7,-9,0
Cc1ccc(S(=O)(=O)N2CCOCC2)cc1C(=O)NC1CCCCC1,50*,2,1,-7,-7,9,-1
COc1ccccc1C(=O)NN=Cc1cnc2ccccc2n1,/,/,14,/,/,/,/
Cc1ccc(-n2ncc(C#N)c2N=CN2CCCCCC2)cc1,/,/,1,/,/,/,/
CCCCc1ccc(NC(=O)C(=O)NCCN2CCN(Cc3ccc([N+](=O)[O-])cc3)CC2)cc1,6.6*,-12,4,-10,3,-16,0
COc1ccccc1NS(=O)(=O)c1ccc(C(=O)NCCCN2CCOCC2)cc1,5.0*,-3,3,-3,-12,1,1
CC(C)COc1ccc(CSCCNC(=S)Nc2ccccc2)cc1,4.6*,-5,/,0,10,-29,4.9*
CC(OC(=O)c1ccc(Cl)nc1)C(=O)NCc1ccc2c(c1)OCO2 (stereo not drawn),7.2*,1,2,-8,-5,4,-1
CC1CCCN(S(=O)(=O)c2ccc(C(=O)Nc3sc4c(c3C(N)=O)CCN(C)C4)cc2)C1 (stereo not drawn),48*,-151,5,4,-13,-1,3.7*
CCCCOc1ccc(CSCCNC(=S)Nc2ccccc2)cc1,1,-9,5,-2,11,-20,/
COc1cc(NC(=O)c2c(F)c(F)c(F)c(F)c2F)c(OC)cc1Cl,7.7*,16,4,-1,-10,8,0
CN1N=C(N)c2cn(C3OC(COP(=O)(O)O)C(O)C3O)c3ncnc1c23 (stereo not drawn),82*,-2,/,1,-1,-3,23*
COCC(C)N=C1NN=C(c2cc(C)n(Cc3ccccc3Cl)c2C)CS1 (stereo not drawn),5.6*,5,6,1,-5,-15,0
O=[N+]([O-])c1cc(CN2CCOCC2)c2cccnc2c1O,/,/,/,1,26,/,/
C=CCn1c(=N)n(CC(=O)OC)c2ccccc21,0,-7,2,-3,-13,2,/
CCn1c(Cc2ccccc2)nnc1SCC(=O)Nc1cc(C)on1,44*,1,1,-8,-2,2,-1
COc1cccc(C(=O)NN=C(C)c2ccc(NC(=O)Cc3ccccc3)cc2)c1OC,/,/,-233,/,/,/,/

# Screening data deposited in PubChem by several laboratories.
